In the library only some 1.1% were active in any assay of this set; here they are far more common.
SENP1 inh: human SENP1 catalytic domain inhibitors, primary screen, biochemical, FRET, uHTS; Sentrin-specific protease 1 (Homo sapiens), Q9P0U3; recombinant SENP1 catalytic domain, CyPet-SUMO1-YPet FRET cleavage; inhibition, % at 10 µM; 360,000 tested, 0.21% active;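 active = inhibition at least 30% at 10 µM, raw YFP signal under a set limit, fluorescence ratio 0.5 to 1.5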
Target sequence (Q9P0U3 419-644 limits assumed): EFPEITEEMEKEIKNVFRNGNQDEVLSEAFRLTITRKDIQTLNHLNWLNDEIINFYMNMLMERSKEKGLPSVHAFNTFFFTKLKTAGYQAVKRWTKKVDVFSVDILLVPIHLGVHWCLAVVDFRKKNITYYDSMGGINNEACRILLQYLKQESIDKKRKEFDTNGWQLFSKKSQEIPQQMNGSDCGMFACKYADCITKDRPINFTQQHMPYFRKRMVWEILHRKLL
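Test system: human SENP1 catalytic domain; medium: Tris pH 8 buffer plus EDTA, NaCl, BME, BSA, NP40, catalase; incubation: 50 min reaction at room temperature; technique: FRET, CFP and YFP emission; controls: no-enzyme low control and enzyme-plus-DMSO high control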
FAS TE block: FAS thioesterase domain inhibitors, primary screen, biochemical, fluorescence intensity, uHTS; Fatty acid synthase (Homo sapiens), P49327; recombinant FAS-TE, OMFH fluorogenic substrate, fluorescence endpoint; inhibition, % at 15 µM; 360,000 tested, 0.67% active;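 active = compounds whose normalised, plate-corrected inhibition of enzyme fluorescence in the single-dose primary screen is 50% or more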
ABCB6 inh 2: ABCB6 transporter inhibitors, primary screen, K562-ABCB6 cells, flow cytometry, MLPCN library; ATP-binding cassette sub-family B member 6 (Homo sapiens), Q9NP58; K562-ABCB6 porphyrin accumulation, 1 h; stronger effect = lower value; fluorescence ratio to DMSO, % at 10 µM; 360,000 tested, 0.19% active; AID 602162, 2011;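 active = fluorescence ratio to DMSO below 75%, the collection mean minus 3 SD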;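 note: signal is porphyrin accumulated inside mitochondria; lower ratio means ABCB6 inhibition with less porphyrin fluorescence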
iPSC survival up: enhancers of single-cell hiPSC survival, primary screen, ATPlite luminescence; 100% = ROCK inhibitor wells, 0% = DMSO; survival enhancement, % at 20 µM; 360,000 tested, 0.044% active; AID 602274, 2012; in the data active = survival enhancement above about 18%;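 note: cells exposed to compounds for 16 hours before the ATP read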
FAS-TE conf: FAS thioesterase domain inhibitors, confirmation, biochemical, fluorescence intensity, single concentration. shares compounds with FAS TE block. recombinant FAS-TE, OMFH fluorogenic substrate. inhibition, % at 15 µM. 2,300 tested, 45% active. AID 624325, 2012;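 active = compounds inhibiting the enzyme by at least 50% at 15 µM in any one of the replicates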
Each line names hits and unclear results; the compound was inactive in the other large screens (follow-up assays come after a bar, where shown).

CC(NC(=O)c1ccc(Cn2cc([N+](=O)[O-])cn2)cc1)c1ccccc1 (stereo not drawn)	none
CS(=O)(=O)c1ccc(-c2csc(C(O)c3cccc(Cl)c3)n2)cc1 (stereo not drawn)	FAS TE block 52.3 | FAS-TE conf inactive
Cc1cc(C)c2nc(NC(=O)c3cccc(S(=O)(=O)N4CCc5ccccc54)c3)sc2c1	FAS TE block 70 | FAS-TE conf inactive
C[C@@]12C(=O)Nc3cc(Cl)ccc3C(=O)N1[C@H]1c3cc(Br)ccc3OC[C@@H]1[C@@H]2c1ccccc1	FAS TE block 80 | FAS-TE conf inactive
O=C(Nc1ccc(F)cc1)C(c1ccccc1)N1CCN(S(=O)(=O)c2ccc3ccccc3c2)CC1 (stereo not drawn)	FAS TE block 86 | FAS-TE conf inactive
Cc1ccc(N2C(=O)N3[C@H](c4ccc(Cl)cc4)[C@@H]4C(=O)N(C5CCCCC5)C(=O)[C@@H]4[C@]3(Cc3ccccc3)C2=O)cc1	FAS TE block 93 | FAS-TE conf inactive
COc1cc(CCN(C(=O)c2cccc(S(C)(=O)=O)c2)C(CCc2ccccc2)c2nc3ccccc3[nH]2)cc(OC)c1 (stereo not drawn)	none
CC[C@@]12C(=O)N(c3cccc(F)c3)C(=O)N1[C@H](c1ccc(Cl)cc1)[C@@H]1C(=O)N(C3CCCCC3)C(=O)[C@@H]12	FAS TE block 67 | FAS-TE conf inactive
CC(C)(C)OC(=O)N[C@@H](C(=O)OC(C)(C)C)c1ccccc1	none
COc1ccc(C2CC(c3cccs3)=NN2C(=O)CSc2nc(=O)n3cc(C)ccc3n2)cc1 (stereo not drawn)	FAS TE block 53 | FAS-TE conf inactive
CCN(C(=O)CSc1nnnn1C)C1CCS(=O)(=O)C1 (stereo not drawn)	none
OC[C@@H]1CN(Cc2ccccc2)C[C@H](n2ccc3c(N4CCCC4)ncnc32)O1	none
Nc1ccc(-c2cc3ccccc3oc2=O)cc1	none
O=C1CC(/C=C/c2ccccc2)(C(=O)NC2CCCC2)N1c1ccc(S(=O)(=O)N2CCCC2)cc1 (stereo not drawn)	FAS TE block 75 | FAS-TE conf inactive
Cn1c(=O)cc(SCC(=O)NCCC2=CCCCC2)c2cc(Cl)ccc21	FAS TE block 69 | FAS-TE conf inactive
CC(C)(C)c1ccc(/C=N/Nc2ccc(C(=O)O)cc2)cc1	FAS TE block 64 | FAS-TE conf 77
O=C1C=C(c2ccc(Cl)c(C(F)(F)F)c2)C[C@@H](c2ccc(Cl)cc2)C1	FAS TE block 54 | FAS-TE conf inactive
CC1CC(C)(C)CC2(C1)NC(=O)N(CC(=O)Nc1cc(C(F)(F)F)ccc1N1CCCCC1)C2=O (stereo not drawn)	FAS TE block 60.0 | FAS-TE conf inactive
O=C(Nc1ccc(Cl)cc1)c1csc(-c2ccccc2)n1	FAS TE block 61 | FAS-TE conf 59
CCc1ccc(NC(=O)COc2ccc(F)cc2C(=O)c2cnn(-c3ccccc3)c2)cc1	FAS TE block 53 | FAS-TE conf inactive
COc1cc(/C=N/NC(=O)/C(=C\c2ccc([N+](=O)[O-])cc2)NC(=O)c2ccccc2)cc(OC)c1O	none
NC(=O)N/N=C/c1c(O)ccc2oc3c(c12)CCCC3	none
CC1(C(=O)Nc2ccc(Cl)c(Cl)c2)CCN1C(=O)CC1CCCC1 (stereo not drawn)	FAS TE block 62 | FAS-TE conf 54
COc1ccc(C(=O)N2CCN(c3ncccn3)CC2)cc1[N+](=O)[O-]	none
COC(=O)[C@H](CCSC)NC(=O)Cn1cnc2c(OCc3ccccc3)ncnc21	none
COc1ccc2sc(-c3ccc(S(C)(=O)=O)cc3)c(-c3ccc4c(c3)OCCO4)c2c1	FAS TE block 57 | FAS-TE conf inactive
CC(=O)NC1=NN(C(C)=O)C(c2ccco2)S1 (stereo not drawn)	none
CN(C(=O)COC(=O)c1cc([N+](=O)[O-])ccc1Cl)c1ccccc1	FAS TE block 52.4 | FAS-TE conf 62.1
O=C(/C=C/c1ccc(Cl)cc1Cl)N1CCN(c2ccc([N+](=O)[O-])c(N3CCOCC3)c2)CC1	FAS TE block 65 | FAS-TE conf inactive
C[C@@]12C(=O)Nc3cc(F)c(F)cc3C(=O)N1[C@H]1c3ccccc3OC[C@@H]1[C@@H]2c1ccccc1	FAS TE block 76 | FAS-TE conf 44
CCCOc1ccc(C(=O)N2CCN(Cc3ccc4c(c3)OCO4)CC2)cc1	none
O=C(O)c1ccc(N/N=C/c2ccc(C(F)(F)F)cc2)cc1	none
Cc1ccc(NC(=O)c2ccc(S(=O)(=O)N3CC(C)CC(C)C3)cc2)cc1S(=O)(=O)N1CCOCC1 (stereo not drawn)	FAS TE block 50 | FAS-TE conf inactive
O=C(Nc1ncc2c(n1)-c1ccccc1OC2)c1cccc([N+](=O)[O-])c1	FAS TE block 55 | FAS-TE conf 64
Cc1cc(NC(=O)c2cc(S(=O)(=O)N3CCCCC3)ccc2C)no1	none
O=C(CCSc1ccc(F)cc1)NNC(=O)c1ccc([N+](=O)[O-])cc1	none
Cc1cc(C)cc(N(CC(=O)N2CCn3c2nc2ccccc23)S(=O)(=O)c2c(C)noc2C)c1	FAS TE block 65 | FAS-TE conf inactive
Cc1ccccc1NC(=O)CN1C(=O)NC2(CCc3ccccc32)C1=O (stereo not drawn)	none
CC1C(=O)N(c2ccc(S(=O)(=O)N(C)C)cc2)C1(/C=C/c1ccccc1)C(=O)NC1CCCC1 (stereo not drawn)	FAS TE block 61 | FAS-TE conf inactive
CCOc1ccc(Oc2cc(NC(=O)c3ccco3)cc([N+](=O)[O-])c2)cc1	none
C[C@H](NC(=O)C1CCN(S(=O)(=O)c2ccccc2)CC1)C(=O)NCc1ccc(Cl)cc1Cl	none
COc1ccccc1CNC(=O)C1CSC2(C)CCC(=O)N12 (stereo not drawn)	none
COc1cccc(CC2CC(=O)N(CCc3ccc4c(c3)OCO4)C2=O)c1 (stereo not drawn)	none
Cc1c(F)cccc1NC(=O)c1ccc2c(c1)CCN2S(C)(=O)=O	none
Cc1ccc(C(O)c2ncc(-c3ccc4ccccc4c3)[nH]2)cc1F (stereo not drawn)	none
COc1ccc2[nH]c3c(c2c1)CCN1C(=O)C(CC(=O)NCC24CC5CC(CC(C5)C2)C4)C[C@H](C(=O)N2CCOCC2)[C@@]31CCC1CCCC1 (stereo partly drawn)	FAS TE block 80 | FAS-TE conf inactive
O=C(Nc1ncc2c(n1)-c1ccccc1OC2)c1ccc(F)cc1	none
Cc1ccc(C(=O)C2CCN(C(=S)NCCCOC(C)C)CC2)cc1	none
COc1ccc(CCNC(=O)c2ccc(-c3ccc([N+](=O)[O-])cc3)o2)cc1OC	none
Cc1cc(C)c(C)c(S(=O)(=O)ON2C(=O)c3ccccc3C2=O)c1C	FAS TE block 90 | FAS-TE conf 95
CCCCCN(CCCCC)C(=O)C(CCC(=O)O)NC(=O)c1ccc(Cl)c(Cl)c1 (stereo not drawn)	FAS TE block 72 | FAS-TE conf 74
